Data from ChEMBL document CHEMBL1143073, “Benzoic acid derivatives, acetophenones, and anti-inflammatory constituents from Melicope semecarpifolia” (J Nat Prod, 2008).
Converted amounts (≈) assume the structure as drawn. The source made the active and inactive calls. No cut-off for these calls is given here.

Tests used:
[1] = Antiinflammatory activity in human neutrophils assessed as inhibition of fMet-Leu-Phe/Cytochalasin B-induced elastase release at 10 ug/mL; format: functional, cell-based; settings: Neutrophil
How it was run: (§1)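 Human volunteer neutrophils (6 × 10^5/mL) prepared by dextran sedimentation, Ficoll Hypaque gradient and hypotonic lysis, kept in Ca2+-free HBSS pH 7.4 at 4 °C. Elastase substrate MeO-Suc-Ala-Ala-Pro-Val-p-nitroanilide 100 µM added; cells equilibrated 2 min at 37 °C, drug 5 min, then fMLP 100 nM/cytochalasin B 0.5 µg/mL stimulation. Absorbance at 405 nm monitored continuously; n = 4.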

[2] = Antiinflammatory activity in human neutrophils assessed as inhibition of fMet-Leu-Phe/Cytochalasin B-induced superoxide anion generation; format: functional, cell-based; settings: Neutrophil
How it was run: (§2)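 Neutrophils isolated from venous blood of healthy adult volunteers (20–28 years) by dextran sedimentation, Ficoll Hypaque centrifugation and hypotonic erythrocyte lysis, >98% viable, held in Ca2+-free HBSS pH 7.4 at 4 °C. Cells given 0.5 mg/mL ferricytochrome c and 1 mM Ca2+, 37 °C 2 min, drug 5 min, cytochalasin B 1 µg/mL 3 min, then fMLP 100 nM 10 min. SOD-inhibitable (100 U/mL) reduction at 550 nm; n = 4.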

[3] = Antiinflammatory activity in human neutrophils assessed as inhibition of fMet-Leu-Phe/Cytochalasin B-induced superoxide anion generation at 10 ug/mL; format: functional; settings: Neutrophil; how it was run: as §2
[4] = Antiinflammatory activity in human neutrophils assessed as inhibition of fMet-Leu-Phe/Cytochalasin B-induced elastase release; format: functional, cell-based; settings: Neutrophil; how it was run: as §1
Neutrophil [5] = assay: Antiinflammatory activity in human neutrophils assessed as inhibition of superoxide anion generation at 10 ug/mL; format: functional, cell-based
How it was run: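 Healthy-volunteer neutrophils (dextran/Ficoll isolation, Ca2+-free HBSS pH 7.4) supplemented with 0.5 mg/mL ferricytochrome c and 1 mM Ca2+. Equilibrated 2 min at 37 °C, drug 5 min, cytochalasin B 1 µg/mL 3 min, then fMLP 100 nM 10 min. SOD-inhibitable ferricytochrome c reduction read at 550 nm with stirring, difference ± SOD (100 U/mL). Percent inhibition, n = 4.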

Neutrophil [6] = assay: Antiinflammatory activity in human neutrophils assessed as inhibition of elastase release at 10 ug/mL; format: functional, cell-based
How it was run: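 Neutrophils from venous blood of healthy adult volunteers, isolated by dextran sedimentation, Ficoll Hypaque centrifugation and hypotonic erythrocyte lysis, kept in Ca2+-free HBSS pH 7.4 at 4 °C. Cells (6 × 10^5/mL) with MeO-Suc-Ala-Ala-Pro-Val-p-nitroanilide (100 µM), 2 min at 37 °C, drug 5 min, then fMLP (100 nM)/cytochalasin B (0.5 µg/mL). A405 monitored continuously. Percent inhibition, mean ± SEM, n = 4.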

Structure (SMILES)	IC50 [2]	IC50 [4]	inhibition at 10 µg/mL [1]	also measured
CC(=O)c1c(O)cc(OC/C=C(\C)CCC=C(C)C)c2c1OC(C)(C)[C@H](O)C2	–	–	28.7%	inhibition at 10 µg/mL [3]: 30.6%
CC(=O)c1c(O)cc(OC/C=C(\C)CCC=C(C)C)c2c1OC(C)(CCC=C(C)C)C=C2 (stereo unspecified)	–	–	26.6%	inhibition at 10 µg/mL [3]: 23.2%
c1ccc2c(c1)[I+]c1ccccc1-2 [DIPHENYLENEIODONIUM]	0.52 µM	–	–	–
CC(=O)c1c(O)cc(OC/C=C(\C)CCC=C(C)C)c2c1OC(C)(C)C=C2	–	–	27.4%	inhibition at 10 µg/mL [3]: 21.4%
O=S(=O)(F)Cc1ccccc1 [PHENYLMETHYLSULFONYLFLUORIDE]	–	–	–	IC50 [1]: 35.7 µM
CC[C@H](CC[C@@H](C)[C@H]1CC[C@H]2[C@@H]3C(=O)C=C4C[C@@H](O)CC[C@]4(C)[C@H]3CC[C@]12C)C(C)C	–	–	7.48%	inhibition at 10 µg/mL [3]: 22.6%
CC(=O)c1c(O)cc(O)cc1OC/C=C(\C)CCC=C(C)C	–	–	–	Activity (Neutrophil [5]): Active; Activity (Neutrophil [6]): Active

Further lines, with some results ahead:

IC50 [2]	IC50 [4]	Structure (SMILES)	inhibition at 10 µg/mL [1]	also measured
8.02 µg/mL	–	CC(=O)c1c(OC/C=C(\C)CCC=C(C)C)cc(O)c(C(=O)O)c1O	46.1%	–
1.2 µg/mL	0.7 µg/mL (≈ 2.23 µM)	COc1cc(O)c2c(=O)c(OC)c(-c3ccc(O)cc3)oc2c1 [KUMATAKENIN]	–	–
1 µg/mL	0.99 µg/mL (≈ 2.88 µM)	COc1cc(O)c2c(=O)c(OC)c(-c3ccc(O)c(OC)c3)oc2c1 [PACHYPODOL]	–	–
6.62 µg/mL	5.79 µg/mL (≈ 16.6 µM)	CC(=O)c1c(O)cc(OC/C=C(\C)CCC=C(C)C)c(C(=O)O)c1O	–	–
3.75 µg/mL	0.91 µg/mL (≈ 2.84 µM)	CC(C)=CCC/C(C)=C/COc1cc(O)c(C(=O)CO)c(O)c1	–	–
1.43 µg/mL	1.69 µg/mL (≈ 4.72 µM)	COc1cc(O)c2c(=O)c(OC)c(-c3ccc(OC)c(OC)c3)oc2c1 [RETUSIN]	–	–
0.73 µg/mL	0.6 µg/mL (≈ 1.87 µM)	CC(C)=CCC/C(C)=C/COc1cc(O)cc(O)c1C(=O)CO	–	–
